Rows were chosen to be rich in hits. Some 2.1% of all compounds tested hit in one or more screens of this group.
CHRM5 agonist: agonists of human muscarinic M5 receptor (CHRM5). P08912. CHO-K1 hM5 cells, Fluo-8 calcium fluorescence; 0% DMSO wells, 100% maximal acetylcholine response. activation, % at 3 µM. 360,000 tested, 0.19% active;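 active means activation above the run's mean over test compounds plus 3 SD, cut at about 23% in these data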;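 further: signal is peak over basal fluorescence ratio across the kinetic read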
M1 PAM: potentiates human M1 receptor response to acetylcholine; AID 588819; CHO-K1 hM1, Fluo-8 calcium fluorescence, ACh EC20; 0% = ACh EC20, 100% = maximal ACh; 360,000 tested, 0.088% active; P11229; activation, % at 3 µM; in the data active means activation above about 19%, passing the limit was not always enough
Target sequence (P11229 whole entry, looked up): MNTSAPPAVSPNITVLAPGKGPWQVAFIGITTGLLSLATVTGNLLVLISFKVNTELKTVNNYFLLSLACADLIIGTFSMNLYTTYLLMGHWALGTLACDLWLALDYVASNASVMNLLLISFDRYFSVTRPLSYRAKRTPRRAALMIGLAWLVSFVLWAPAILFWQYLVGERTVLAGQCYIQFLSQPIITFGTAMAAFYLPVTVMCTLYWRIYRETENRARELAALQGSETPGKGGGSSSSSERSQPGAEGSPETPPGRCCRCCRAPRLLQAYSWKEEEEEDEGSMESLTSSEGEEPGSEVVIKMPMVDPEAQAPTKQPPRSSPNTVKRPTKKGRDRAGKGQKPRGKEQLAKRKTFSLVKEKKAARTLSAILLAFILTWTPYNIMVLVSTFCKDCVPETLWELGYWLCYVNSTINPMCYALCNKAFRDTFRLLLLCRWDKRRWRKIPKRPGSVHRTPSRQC
M1 antag: human CHRM1 antagonism; CHO-K1 hM1, Fluo-8 calcium fluorescence, ACh EC80 antagonist; inhibition, % at 3 µM; 360,000 tested, 1.3% active; AID 588852;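 active means percent inhibition above its own plate's cutoff, namely the mean of that plate's compound wells plus 3 SD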;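 further: peak over basal fluorescence ratio during 140 s after agonist addition; 0% = ACh EC80 plus DMSO and 100% = DMSO alone without agonist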
M5 PAM: positive allosteric modulators of human muscarinic M5 receptor. P08912. CHO-K1 hM5, Fluo-8 calcium, ACh EC20 PAM; 0% = ACh EC20, 100% = ACh EC100. activation, % at 3 µM. 360,000 tested, 0.3% active;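 active means activation above the run cutoff, the mean activation of all test compounds plus 3 SD, cut at about 18% in these data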
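system = human M5 receptor in CHO-K1 cells | reagent = EC20 acetylcholine as agonist stimulus | compound dosing = single-point, 3 µM nominal | incubation = Fluo-8 loading 80 min at 37 °C plus 30 min room temperature | detection = Fluo-8 calcium dye fluorescence, kinetic read | benchmarks = low control EC20 acetylcholine (0%), high control EC100 acetylcholine (100%)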
CHRM5 antagonist: antagonists of human muscarinic M5 receptor (CHRM5) | P08912 | CHO-hM5 cells, Fluo-8 calcium fluorescence, ACh EC80 | inhibition, % at 3 µM | 360,000 tested, 0.59% active | AID 624040;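 active means inhibition above a per-plate cutoff, the mean of that plate's test compounds plus 3 SD, cut at about 27% in these data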;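 further: 0% = acetylcholine EC80 with DMSO and 100% = DMSO without agonist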
M1 ag: human M1 muscarinic receptor agonism; P11229; CHO-K1 hM1, Fluo-8 calcium fluorescence, agonist mode; 0% DMSO, 100% acetylcholine EC100; activation, % at 3 µM; 360,000 tested, 0.33% active;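 active means activation above the run's mean compound activation plus 3 SD, cut at about 16% in these data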;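 further: peak over basal fluorescence ratio within a 140 s kinetic read after compound addition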
Active calls of the source: *; x = no result shown.

SMILES | CHRM5 agonist | M1 PAM | M1 antag | M5 PAM | CHRM5 antagonist | M1 ag
Cc1ccc(O)c(C(=O)c2cc(C#N)c(=O)n(-c3nccs3)c2)c1 | 33.8* | -6.4 | 21.0 | -16.7 | 31.7* | 21.8*
O=C1[C@H]2[C@@H](c3ccc(F)cc3)N3C(=O)N(c4cccc(Br)c4)C(=O)[C@@]3(Cc3ccc(Cl)cc3)[C@H]2C(=O)N1C1CCCCC1 | 5.8 | 27.2* | -17.1 | 7.6 | -6.4 | 4.1
CCN(CC)CCNCC(O)(c1ccc(Cl)cc1)c1ccc(Cl)cc1 | -10.6 | -33.0 | 51.0* | -15.6 | 7.0 | -12.8
CCOC(=O)C1CCN(c2cc(=O)n(-c3ccc(OC)cc3)c(=O)[nH]2)CC1 | 3.1 | 5.0 | -6.7 | -6.0 | 1.8 | -1.0
CCN(CC)S(=O)(=O)c1ccc(NC(=O)c2cc(-c3cccs3)nc3ccccc23)cc1 | -1.0 | -7.2 | 16.1 | -9.5 | 16.8 | -3.4
Cc1n[nH]c(C)c1Cc1c(F)cccc1Cl | -9.6 | 8.0 | -17.1 | 27.8* | 26.2 | -4.9
O=C1NC(=S)NC1(c1ccccc1)c1ccccc1 | -11.0 | -28.9 | 47.0* | -14.4 | 8.5 | -8.8
O=C(c1cc(-c2ccc(Cl)cc2)nc2ccccc12)N1CCOCC1 | 5.3 | 6.0 | 5.4 | -9.6 | 6.3 | -0.3
COC(=O)C1=C(C)N(Cc2ccc(OC)c(OC)c2)C(=O)C1 | 0.9 | 0.2 | -0.4 | -9.5 | -2.4 | -0.3
Cc1onc(-c2c(F)cccc2Cl)c1C(=O)Nc1nnc(C(F)(F)F)s1 | 6.4 | -1.0 | 4.7 | -11.5 | 29.0* | 2.9
COc1ccc(/C=C/C(=O)OCC(=O)Nc2cc(C(N)=O)cc(C(N)=O)c2)cc1 | 0.0 | 10.8 | -7.5 | 18.1* | -13.5 | -7.3
COc1cccc(OCCCCN2CCCCC2)c1 | -11.4 | -10.6 | 8.4 | -5.8 | 8.3 | -8.6
O=C(N/N=C1/CCSC1)c1cc(Br)ccc1O | -0.6 | 0.2 | -5.8 | -17.8 | 45.5* | 1.4
COc1ccc(C2CC(=O)Oc3cc(C)cc(C)c32)cc1 (configuration not stated) | -0.8 | -1.1 | -2.2 | -7.2 | -0.5 | -3.4
C[n+]1c(-c2ccccc2)cc2c(=Cc3ccccc3)c3ccccc3n21 | -11.6 | -27.5 | 45.7* | -1.7 | 21.0 | -8.8
CCC(Oc1ccc(C)cc1)C(=O)Nc1ccc(S(=O)(=O)Nc2nccs2)cc1 (configuration not stated) | 10.8 | 23.9 | -9.6 | 3.0 | -6.4 | 19.3*
CN(C)CC#CCC(O)(c1ccccc1)C1CCCCC1 (configuration not stated) | -16.2 | -26.1 | 100.3* | -30.6 | 95.5* | -8.6
c1ccc(COc2ccc(CN3CCN(c4ccccn4)CC3)cc2)cc1 | -6.4 | -21.8 | 32.5* | -7.0 | 0.6 | -5.8
Cc1nn(-c2ccccc2)c2nc(C(F)(F)F)[nH]c(=O)c12 | -0.4 | -1.0 | 4.8 | -2.6 | 4.2 | -2.5
O=C(/C(=C(/[O-])c1ccccc1)[n+]1ccccc1)c1ccc([N+](=O)[O-])cc1 | -3.2 | 5.0 | -10.3 | -1.6 | -2.4 | -6.7
COc1ccc(-n2c(SCC(=O)Nc3ccccc3OC)nc(O)c(Cc3ccccc3)c2=O)cc1 | -5.0 | 13.5 | -12.1 | -2.3 | 10.5 | 1.1
COc1cccc2c1C(=O)c1c(O)c3c(c(O)c1C2=O)CC(O)(C(=O)CO)CC3OC1CC(N(C)C)C(O)C(C)O1 (configuration not stated) | 55.5* | -5.2 | 13.5 | -32.2 | 35.0* | 11.9
COc1cc(/C=C(\C#N)c2nc3ccccc3o2)ccc1O | 53.0* | -15.0 | 40.4* | -24.2 | 46.3* | 35.4*
O=S(=O)(c1ccccc1)N1CCN(S(=O)(=O)c2ccccc2)C1 | -3.4 | -1.7 | 2.2 | -3.3 | 2.5 | -2.9
CC(C)(C)c1ccc(C(=O)NCC(=O)N2CCNC(=O)C2)cc1 | -2.5 | 13.4 | -8.2 | 1.8 | 0.3 | -3.0
SMILES | CHRM5 agonist | M1 PAM | M1 antag | M5 PAM | CHRM5 antagonist | M1 ag
CC(C)NC(=O)N(C)C[C@H]1OCc2cnnn2CCCC(=O)N([C@H](C)CO)C[C@@H]1C | -0.6 | 20.4 | -19.8 | -4.4 | 4.1 | 4.8
O=C(C[n+]1cccc(Br)c1)c1ccccc1 | -3.6 | 14.1 | -9.0 | 3.7 | -0.6 | -6.7
CCOC(=O)C1CCCN(C2=C(NS(=O)(=O)c3ccc(Br)cc3)C(=O)c3ccccc3C2=O)C1 (configuration not stated) | 7.5 | -19.8 | 29.6 | -9.0 | 5.9 | 41.0*
CN(C)CCCC(C)(O)C(C)(C)c1ccccc1 (configuration not stated) | -5.2 | 5.9 | -5.9 | -1.4 | -0.7 | -9.9
O=C1Nc2c(c(=O)[nH]c(=O)n2Cc2ccccc2)C1(NS(=O)(=O)c1ccccc1)C(F)(F)F (configuration not stated) | -2.1 | 1.4 | 0.5 | -1.9 | 7.4 | -8.9
CCCCCn1c(CNC(=O)CC)nc2ccccc21 | 43.2* | 2.6 | -14.0 | -9.8 | -1.8 | -11.6
CCOC(=O)/C=C1\SCC(=O)N1CC(=O)N1CCOCC1 | 3.9 | -1.7 | 17.4 | 0.8 | 5.3 | 0.1
Cc1cc(C)n(S(=O)(=O)c2ccc(F)cc2)n1 | -1.9 | 5.2 | -3.5 | 6.7 | 9.8 | -3.8
COc1ccc(NC(=O)c2ccc(NC(=O)CSc3nccc(=O)[nH]3)cc2)cc1 | -0.5 | 7.7 | -5.7 | 3.9 | 5.4 | -2.3
Cc1cc(C)nc(NC(=O)CSc2nn(C)c(=S)s2)n1 | -1.0 | 2.7 | -27.6 | -15.9 | -1.8 | -2.4
O=C(NC(=O)c1ccccc1)OCC1CCCN2CCCCC12 (configuration not stated) | -3.4 | 5.6 | -9.7 | -2.3 | -0.5 | -10.5
COc1ccc(C(CNc2ncnc3sc(C)c(C)c23)N(C)C)cc1 (configuration not stated) | -6.8 | -27.6 | 23.1* | -14.6 | 16.2 | -11.9
COC(=O)[C@]12CCCCC=C1N(CCc1ccc(OC)c(OC)c1)C(=O)[C@H](CC(=O)N1CCC(c3ccccc3)CC1)C2 | 1.4 | x | x | -18.0 | 27.8* | x
COc1ccccc1OC(=O)c1cc2ccccc2oc1=O | 0.4 | 20.6 | -19.5 | 0.0 | -0.1 | -2.4
N#C/C(=N\Nc1ccccc1Cl)C(=O)c1ccccc1 | 8.4 | 6.3 | -9.5 | -10.1 | 2.7 | 4.9
CCN=c1sc(C(=O)NCCc2ccccc2)cc(=O)n1CC | 4.2 | -3.6 | 30.2* | -48.8 | 12.4 | 4.4
CCCCCCCNC(=O)CN1C(=O)CSc2ccc(S(=O)(=O)N3CCOCC3)cc21 | -6.1 | -0.8 | 12.2 | -6.8 | 29.9* | -6.5
CCCCCCCCCCCCCCCC[N+](C)(C)Cc1ccc(F)cc1 | -12.6 | -23.9 | 43.8* | -35.2 | 21.4 | -7.7
COc1cccc(N2CCN(c3ccc4nnc(CCC(=O)Nc5ccc(C)cn5)n4n3)CC2)c1 | -1.6 | -4.1 | 7.7 | -4.3 | 12.5 | -4.4

Source: PubChem BioAssay
